# Bioassay records: PubChem, The Scripps Research Institute Molecular Screening Center
# Hits are enriched below; roughly 3.1% of the tested compounds scored in any of these assays.
# CHO parental Ca – counter-screen: ATP calcium response change in parental CHO cells. inhibition, % at 5.6 µM. parental CHO-K1, ATP-induced calcium, Fluo-8 fluorescence. hit rate 0.63% among 330,000. AID 463079;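 active = inhibition above that plate's mean sample inhibition plus 3 SD, cut at about 26% in these data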;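 also: 0% = ATP-challenged DMSO wells and 100% = DMSO wells without ATP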
#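 Measured by: calcium-sensitive Fluo-8 fluorescence / Test system: CHO parental line / Controls: ATP-challenged DMSO wells low, unchallenged DMSO wells high / Measure: % inhibition / Compound: single nominal dose of 5.6 µM per compound / Replicates: single well per compound, no replicates / Reagent: ATP as calcium-mobilizing challenge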
# OX1R antag-1 – human HCRTR1 antagonism | O43613 | CHO/OX1R cells, Fluo-8 calcium fluorescence, orexin A | inhibition, % at 5 µM | hit rate 0.43% among 330,000 | AID 434989;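 active = inhibition above its plate's threshold, mean inhibition of all tested compounds on the plate plus 3 SD, cut at about 37% in these data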;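 also: 0% = orexin A challenge wells and 100% = SB-334867-A antagonist wells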
# Target sequence (O43613 whole entry, looked up): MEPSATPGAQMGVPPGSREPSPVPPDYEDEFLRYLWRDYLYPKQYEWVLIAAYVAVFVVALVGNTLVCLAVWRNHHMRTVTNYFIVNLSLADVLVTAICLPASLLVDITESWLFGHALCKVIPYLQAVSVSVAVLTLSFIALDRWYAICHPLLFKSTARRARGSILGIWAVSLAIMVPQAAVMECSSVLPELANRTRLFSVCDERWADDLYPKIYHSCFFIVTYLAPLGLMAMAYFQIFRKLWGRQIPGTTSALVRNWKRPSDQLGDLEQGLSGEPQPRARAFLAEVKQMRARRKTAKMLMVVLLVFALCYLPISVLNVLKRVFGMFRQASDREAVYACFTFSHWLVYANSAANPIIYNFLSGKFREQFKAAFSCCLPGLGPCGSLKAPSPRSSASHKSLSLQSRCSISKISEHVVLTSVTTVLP
# GalR3 antagonist – blocks the human galanin receptor 3; HEK293 GalR3-CNG cAMP membrane potential fluorescence; galR3 body fused to GalR1 C-terminus; O60755; hit rate 0.44% among 360,000; inhibition, % at 3 µM;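 active = inhibition above the screen-wide average plus 3 SD, cut at about 13% in these data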;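 also: forskolin and galanin both at EC90 stimulate the cells; cAMP rise reported by CNG channel membrane potential dye signal; 0% = forskolin plus galanin with DMSO and 100% = forskolin alone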
# OX1R antag-2 – antagonists of human orexin 1 receptor (OX1R); hit rate 1.8% among 330,000; OX1R-expressing cells, FRET antagonist read-out; inhibition, % at 6.6 µM; AID 485270; in the data active = inhibition mostly above about 38%, no sharp cut-off; inactive = mostly below about 40%;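 also: 0% = agonist challenge alone and 100% = reference antagonist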
# GPR7 antagonist – blocks human GPR7 receptor signaling. AID 1861. GPR7-expressing cells, fluorescence antagonist assay. hit rate 1.1% among 290,000. inhibition, % at 4.4 µM. P48145; in the data active = inhibition above about 16%, passing the limit was not always enough;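 also: cells stimulated with the agonist NPW; 0% = agonist with vehicle and 100% = vehicle without agonist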
# * hit, by the source's call; nt = no result given.
SMILES,CHO parental Ca,OX1R antag-1,GalR3 antagonist,OX1R antag-2,GPR7 antagonist
Cc1ccc(-c2nn(-c3ccccc3)cc2/C=C/C(=O)OCC(=O)NC2CC2)o1,83*,77*,-8,46,0
OC(c1cc(-c2ccc(Cl)cc2)nc2ccccc12)C1CCCCN1 (stereo not given),17,6,-15,4,63*
O=[N+]([O-])c1c(N2CCN(CCO)CC2)nc2ccccn12,-3,-8,-10,70*,-1
CCOC(=O)c1ccccc1NC(=O)c1cc(S(=O)(=O)N2CCOCC2)ccc1F,-38,-26,13*,34,3
CS(=O)(=O)c1ccccc1-c1nnc(NC(=O)Cc2ccccc2)o1,0,-17,5,-1,-1
O=C(COc1ccc(S(=O)(=O)N2CCOCC2)cc1)Nc1ccc(Br)cc1,-9,-9,-5,5,nt
O=C(N[C@H](Cc1ccccc1)C(=O)N1CCN(C(=O)N2CCCCC2)CC1)[C@H]1O[C@@H](n2ccc(=O)[nH]c2=O)[C@H](O)[C@@H]1O,nt,nt,-5,nt,nt
C/C(=N\NC(=O)c1ccc(Br)cc1)C1C(=O)c2ccccc2C1=O,-2,-1,-10,55*,1
O=C(NCC1CCCO1)c1ccccc1S(=O)(=O)c1ccc([N+](=O)[O-])cc1 (stereo not given),-5,2,-7,76*,-12
O=C(NC1CC(=O)N(c2ccccc2)C1)C1CC1 (stereo not given),-2,-11,-4,15,nt
O=C(N[C@H](Cc1ccccc1)C(=O)NCc1cccc2ccccc12)[C@H]1O[C@@H](n2ccc(=O)[nH]c2=O)[C@H](O)[C@@H]1O,nt,nt,1,nt,nt
Cc1ccc(S(=O)(=O)N(C)C)cc1NC(=O)c1cc(=O)[nH]c2ccccc12,-3,-18,5,12,-11
CCCc1ccc(Oc2cn[nH]c2-c2ccc(O)cc2O)cc1,35*,22,-6,-6,-7
Nc1ccc(-c2nc3ccc([N+](=O)[O-])cc3[nH]2)cc1,-3,14,0,12,20*
COC(=O)/C=C(\C)N=Nc1c(O)[nH]c2ccccc12,-5,-15,-5,38,-7
NC(=S)N/N=C/c1ccc(-c2ccc([N+](=O)[O-])cc2)o1,-6,-10,-6,21,6
O=C(Nc1cc(Cl)cc(Cl)c1)N1CCN(C(=O)C2CCCO2)CC1 (stereo not given),-5,-7,-2,29,3
COC(=O)[C@H](C)NC(=O)NC1CCCc2ccccc21 (stereo not given in full),36*,61*,nt,4,-2
CC(C)(C)c1ccc(CC(=O)N2CCC2(C)C(=O)Nc2ccc3[nH]ncc3c2)cc1 (stereo not given),nt,nt,-4,nt,nt
COc1ccccc1N1CCN(c2ccc(N3C(=O)CCC3=O)cc2[N+](=O)[O-])CC1,57*,11,-4,54,-13
O=c1oc2ccccc2cc1-c1cn2cccnc2n1,-4,-11,-2,66*,7
CC(=O)Nc1c([N+](=O)[O-])cc(C)c(Cl)c1[N+](=O)[O-],-3,-10,-3,23,0
O=C(COC(=O)[C@H](Cc1c[nH]c2ccccc12)NC(=O)c1ccc(Cl)cc1)Nc1ccc2c(c1)OCO2,35*,34,-2,6,5
CC(C)[C@@H](CO)NC(=O)[C@H]1O[C@@H](n2cnc3c(N)ncnc32)[C@H](O)[C@@H]1O,nt,nt,-5,nt,nt
O=C(COC(=O)c1cc([N+](=O)[O-])ccc1N1CCOCC1)Nc1c(Cl)cccc1Cl,-5,-27,-7,54*,nt
SMILES,CHO parental Ca,OX1R antag-1,GalR3 antagonist,OX1R antag-2,GPR7 antagonist
CN(CC(=O)NCCc1ccccc1)S(=O)(=O)c1ccc(Br)s1,-22,-24,-8,12,0
COc1ccc(C2=CN(Cc3ccccc3)CCC2=O)cc1,-12,-5,-6,15,nt
CC(O)CNc1cc(N)c([N+](=O)[O-])cc1[N+](=O)[O-] (stereo not given),-1,3,9,73*,-3
Cc1cccc(CS(=O)(=O)c2nnc([C@H](Cc3ccccc3)NC(=O)OC(C)(C)C)o2)c1,67*,57*,nt,17,8
COc1cccc2sc3ccc(C#CC4(N)CCCCC4)cc3c(=O)c12,-14,-7,0,6,-9
O=C(Nc1nc2c(s1)COc1ccccc1-2)c1cccs1,-15,-23,nt,56*,3
O=C(Nc1cccnc1Cl)c1cc2ccccc2o1,-7,-4,-12,7,-7
Cc1cc(Br)ccc1NC(=O)CN(C)C(=O)C1CCN(C(=O)c2ccc(Cl)cc2)CC1,nt,nt,2,nt,nt
COC(=O)C1=NN(C(=O)c2cccc(Br)c2)C(O)(c2ccc(Cl)cc2)C1 (stereo not given),-12,-1,-1,50*,-13
C[C@@H]1CN([C@H](C)CO)C(=O)c2c(c3ccccc3n2C)-c2ccccc2CO[C@@H]1CN(C)S(=O)(=O)c1cccs1,nt,nt,-1,nt,nt
CCOc1ccc(C(=O)N/N=C/c2cccc3cccnc23)cc1,-32,-16,-1,74*,-9
O=C1c2ccccc2C(=O)c2c(O)c(O)cc(O)c21,-2,0,nt,28*,nt
Cc1cc(=O)[nH]c2sc(C(=O)N3c4ccccc4CC3C)c(N)c12 (stereo not given),-15,0,-6,13,nt
COc1c2c(c(OC)c3ccccc13)[C@@]1(OC2)O[C@H](CCO)C[C@H](O)[C@H]1O,nt,nt,-4,nt,nt
CNS(=O)(=O)c1cc(Nc2ncnc3sccc23)ccc1C,4,19,-11,63*,9
COc1ccc(-c2csc(NC(=O)C3CC(=O)N(c4ccc5c(c4)OCCO5)C3)n2)cc1 (stereo not given),7,3,-4,22,7
COc1n[nH]c2nncnc12,-5,1,0,121*,-3
CCC(=O)NC(c1ccco1)c1cc(Cl)c2ccccc2c1O (stereo not given),-16,23,-5,50*,nt
COC(=O)CCCCC1SCC2NC(=O)NC21 (stereo not given),7,-4,-4,20,-3
Cc1sc2ncnc(OCC(=O)N3CCN(C(=O)c4ccco4)CC3)c2c1C,5,-35,-5,13,-16
CCOC(=O)C1CCCN(CCC(=O)Nc2ccc(Br)cc2)C1 (stereo not given),-3,-1,-9,9,2
Cc1nn(-c2ccccc2)nc1C(=O)Nc1nnc(C(F)(F)F)s1,-3,0,-4,41*,-12
CN(C)S(=O)(=O)c1ccc(Cl)c(NC(=O)COC(=O)/C=C/c2ccc(S(=O)(=O)N3CCOCC3)cc2)c1,0,11,1,0,14
Cc1cc(C(=O)N/N=C/c2ccc(O)c([N+](=O)[O-])c2)n[nH]1,1,-9,-3,60*,-3
O=C(NCc1cccnc1)/C(=C/c1ccc(-c2cccc(C(F)(F)F)c2)o1)NC(=O)c1ccccc1,-18,-24,5,15,-5
CC(=O)Nc1ccc(S(=O)(=O)N2CCN(CC(=O)N3CCOCC3)CC2)cc1,-9,4,-3,0,20*
CN1C(=O)C2(OCC(C)([N+](=O)[O-])CO2)c2ccccc21 (stereo not given),-11,0,-13,10,-5
CC(C)(C)CC(C)(C)NC(=S)N1CCN(Cc2ccc3c(c2)OCO3)CC1,-10,-4,-5,-8,-4
